Test results published in ChEMBL document CHEMBL1629653, “CMY-31 and CMY-36 cephalosporinases encoded by ColE1-like plasmids” (Antimicrob Agents Chemother, 2009).

Assays:
[1] = substrate: O=C(Cc1cccs1)N[C@@H]1C(=O)N2C(C(=O)O)=C(/C=C/c3ccc([N+](=O)[O-])cc3[N+](=O)[O-])CS[C@H]12; conditions: Salmonella enterica subsp. enterica serovar Newport; AM17274
[2] = substrate: O=C(Cc1cccs1)N[C@@H]1C(=O)N2C(C(=O)[O-])=C(C[n+]3ccccc3)CS[C@H]12; conditions: Salmonella enterica subsp. enterica serovar Newport; AM17274
[3] = substrate: CC1(C)S[C@@H]2[C@H](NC(=O)Cc3ccccc3)C(=O)N2[C@H]1C(=O)O; conditions: Salmonella enterica subsp. enterica serovar Newport; AM17274
[4] = substrate: O=C(Cc1cccs1)N[C@@H]1C(=O)N2C(C(=O)O)=C(/C=C/c3ccc([N+](=O)[O-])cc3[N+](=O)[O-])CS[C@H]12; conditions: Salmonella enterica subsp. enterica serovar Newport; AM17274; remark: listed apart in the source
[5] = substrate: CO/N=C(\C(=O)N[C@@H]1C(=O)N2C(C(=O)O)=C(COC(C)=O)CS[C@H]12)c1csc(N)n1; conditions: Salmonella enterica subsp. enterica serovar Newport; AM17274
[6] = substrate: O=C(Cc1cccs1)N[C@@H]1C(=O)N2C(C(=O)[O-])=C(C[n+]3ccccc3)CS[C@H]12; conditions: Salmonella enterica subsp. enterica serovar Newport; AM17274; remark: listed apart in the source
[7] = substrate: CC1(C)S[C@@H]2[C@H](NC(=O)Cc3ccccc3)C(=O)N2[C@H]1C(=O)O; conditions: Salmonella enterica subsp. enterica serovar Newport; AM17274; remark: listed apart in the source
[8] = substrate: O=C(Cc1cccs1)N[C@@H]1C(=O)N2C(C(=O)O)=C(/C=C/c3ccc([N+](=O)[O-])cc3[N+](=O)[O-])CS[C@H]12; assay: (§1) Activity of Klebsiella pneumoniae HP205 cephalosporinase CMY-36 by spectrophotometry
Summary of the method: (§2)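 CMY β-lactamases purified from sonicated, ultracentrifuge-clarified extracts of E. coli DH5α clones (pB-cmy36, pB-cmy2) by Q- then S-Sepharose ion exchange (>90% pure by SDS-PAGE); steady-state hydrolysis kinetics measured spectrophotometrically, CMY-2 run in parallel.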

[9] = substrate: CO/N=C(\C(=O)N[C@@H]1C(=O)N2C(C(=O)O)=C(COC(C)=O)CS[C@H]12)c1csc(N)n1; assay: as §1
Summary of the method: as §2

[10] = substrate: O=C(Cc1cccs1)N[C@@H]1C(=O)N2C(C(=O)[O-])=C(C[n+]3ccccc3)CS[C@H]12; assay: as §1
Summary of the method: as §2

[11] = substrate: CC1(C)S[C@@H]2[C@H](NC(=O)Cc3ccccc3)C(=O)N2[C@H]1C(=O)O; assay: as §1
Summary of the method: as §2

[12] = substrate: O=C(Cc1cccs1)N[C@@H]1C(=O)N2C(C(=O)O)=C(/C=C/c3ccc([N+](=O)[O-])cc3[N+](=O)[O-])CS[C@H]12; assay: (§3) Ratio of Kcat to Km for Klebsiella pneumoniae cephalosporinase CMY-36 by spectrophotometry
Summary of the method: as §2

[13] = substrate: O=C(Cc1cccs1)N[C@@H]1C(=O)N2C(C(=O)[O-])=C(C[n+]3ccccc3)CS[C@H]12; assay: as §3
Summary of the method: as §2

[14] = substrate: CC1(C)S[C@@H]2[C@H](NC(=O)Cc3ccccc3)C(=O)N2[C@H]1C(=O)O; assay: as §3
Summary of the method: as §2

Protein | kcat/Km [1] [M⁻¹ s⁻¹] | kcat/Km [2] [M⁻¹ s⁻¹] | kcat/Km [3] [M⁻¹ s⁻¹] | Km [4] [µM] | kcat [4] [s⁻¹] | kcat [5] [s⁻¹] | kcat [6] [s⁻¹] | Km [7] [µM] | kcat [7] [s⁻¹] | Km [8] [µM] | kcat [8] [s⁻¹] | kcat [9] [s⁻¹] | Km [10] [µM] | kcat [10] [s⁻¹] | Km [11] [µM] | kcat [11] [s⁻¹] | kcat/Km [12] [M⁻¹ s⁻¹] | kcat/Km [13] [M⁻¹ s⁻¹] | kcat/Km [14] [M⁻¹ s⁻¹]
Efflux transporter (Salmonella newport), Q3S5C3 (protein) MSWIVLLIAGLLEVVWAIGLKYTHGFTRLTPSIITIAAMIVSIAMLSWAMRTLPVGTAYAVWTGIGAVGAAITGILLLGESASPARLLSLGLIVAGIIGLKLSTH | 9.6e+07 | 2.1e+06 | 2.57e+07 | 10 | 960 | < 0.01 | 310 | 0.3 | 7.7 |  |  |  |  |  |  |  |  |  | 
Class C beta-lactamase CMY-36 (Klebsiella pneumoniae), Q48435 (protein) MMKKSLCCALLLTASFSTFAAAKTEQQIADIVNRTITPLMQEQAIPGMAVAVIYQGKPYYFTWGKADIANNHPVTQQTLFELGSVSKTFNGVLGGDCIARGEIKLSDPVTKYWPELTGKQWQGIRLLHLATYTAGGLPLQIPDDVRDKAALLHFYQNWQPQWTPGAKRLYANSSIGLFGALAVKPSGMSYEEAMTRRVLQPLKLAHTWITVPENEQKDYAWGYREGKPVHVSPGQLDAEAYGVKSSVIDMARWVQANMDASHVQEKTLQQGIALAQSRYWRIGDMYQGLGWEMLNWPLKADSIINGSDSKVALAALPAVEVNPPAPAVKASWVHKTGSTGGFGSYVAFVPEKNLGIVMLANKSYPNPVRVEAAWRILEKLQ |  |  |  |  |  |  |  |  |  | 7.3 | 910 | < 0.01 | 150 | 360 | 0.3 | 9.1 | 1.25e+08 | 2.4e+06 | 3.03e+07
